Active and inactive are the calls of the source. No cut-off for these calls is given here.
Key:
[1] = Cytotoxicity against human HuH7 cells measured after 24 hrs by CellTiter-Glo luminescent cell viability assay; format: cell-based, Huh-7
Procedure, shortened: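 DENV2-infected Huh7 cells treated across a concentration range; cell viability read 24 h later. CC50 (50% cytotoxicity) derived by non-linear regression; mean ± SD of experimental duplicates, n ≥ 2 repeats.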

[2] = tested on: dengue virus type 2; test: Antiviral activity against Dengue virus serotype 2 replicon harboring GVD mutant infected in HuH7 cells assessed as reduction in viral RNA translation at 2 uM measured at 6 hrs post infection by luciferase reporter gene assay relative to control; format: functional; design: scale not given: the % may be the effect or the level left
Procedure, shortened: (§1)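 Huh7 cells transfected with in vitro-transcribed nonreplicative DENV2(GVD) reporter replicon RNA, then treated immediately with compound at 2 or 10 μM. Intracellular firefly luciferase activity read 6 h post-transfection as a measure of RNA translation and expressed relative to DMSO-treated samples. Mean ± SD of experimental duplicates, n = 3 repeats.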

[3] = tested on: dengue virus type 2; test: Antiviral activity against Dengue virus serotype 2 replicon harboring GVD mutant infected in HuH7 cells assessed as reduction in viral RNA translation at 10 uM measured at 6 hrs post infection by luciferase reporter gene assay relative to control; format: functional; design: scale not given: the % may be the effect or the level left; procedure, shortened: as §1
[4] = tested on: dengue virus type 2; test: Antiviral activity against Dengue virus serotype 2 strain New Guinea C infected in HuH7 cells assessed as reduction in log-fold change by measuring focus forming unit at 2 uM measured at 24 hrs post infection by focus forming assay relative to control; format: functional, Thailand/NGS-C/1944
Procedure, shortened: (§2)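 DENV2-infected Huh7 cells treated with compound at 2 or 10 μM. Infectious virus secreted into culture supernatants at 24 h post-infection/treatment was titred by focus-forming assay. Result expressed as log-fold change relative to DMSO treatment.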

[5] = tested on: dengue virus type 2; test: Antiviral activity against Dengue virus serotype 2 strain New Guinea C infected in HuH7 cells assessed as reduction in log-fold change by measuring focus forming unit at 10 uM measured at 24 hrs post infection by focus forming assay relative to control; format: functional, Thailand/NGS-C/1944; procedure, shortened: as §2
[6] = Half life in mouse hepatic microsomes at 1 uM in presence of NADPH by LC-MS/MS method; format: ADME, Microsome; conditions: liver microsomes
Procedure, shortened: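 Compound incubated with mouse liver microsomes; half-life (T1/2, min) of the compound reported as a measure of metabolic stability.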

[7] = tested on: dengue virus type 2; test: Antiviral activity against Dengue virus serotype 2 strain New Guinea C infected in HuH7 cells at […] to 10 uM measured at 24 hrs post infection by focus forming assay; format: functional, cell-based; conditions: Thailand/NGS-C/1944
Procedure, shortened: (§3)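 Huh7 cells infected with DENV2, then treated with compound; screened at 2 and 10 μM. Infectious virus secreted into supernatant at 24 h post-infection/treatment titrated by focus-forming assay; expressed as log-fold change relative to DMSO. IC90 (1-log10 drop in infectious progeny) from concentration range by non-linear regression; mean ± SD of experimental duplicates, n ≥ 2 repeats.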

[8] = tested on: dengue virus type 2; test: Antiviral activity against Dengue virus serotype 2 strain New Guinea C infected in HuH7 cells at < 10 uM measured at 24 hrs post infection by focus forming assay; format: functional, cell-based; conditions: Thailand/NGS-C/1944; procedure, shortened: as §3
[9] = tested on: dengue virus type 2; test: Antiviral activity against Dengue virus serotype 2 strain New Guinea C infected in HuH7 cells measured at 24 hrs post infection by focus forming assay; format: functional; conditions: Thailand/NGS-C/1944, Huh-7, 24 h
Procedure, shortened: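 Huh7 cells infected with DENV2, then treated with a range of compound concentrations. Viral yield measured 24 h later by titration of infectious particles in supernatants; in parallel, cell viability measured. IC90 (1-log10 reduction in infectious progeny) and CC50 derived by non-linear regression. Mean ± SD of experimental duplicates, n ≥ 2 repeats.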

[10] = tested on: Enterovirus C; test: Antiviral activity against Polio virus Chat infected in Vero cells at 4 uM measured at 12 hrs post infection by crystal violet staining based plaque formation assay; format: functional, cell-based
Procedure, shortened: (§4)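 Vero cells infected with poliovirus or VSV, then treated with 4 μM compound for 12 h (poliovirus) or 6 h (VSV). Infectious virus released to supernatants quantified by plaque-forming assay, plotted relative to DMSO-treated samples. Mean ± SD of experimental duplicates, n ≥ 2 repeats.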

[11] = tested on: Vesicular stomatitis Indiana virus; test: Antiviral activity against Vesicular stomatitis virus Indiana infected in Vero cells at 4 uM measured at 6 hrs post infection by crystal violet staining based plaque formation assay; format: functional, cell-based; procedure, shortened: as §4
[12] = tested on: Vero; test: Antiviral activity against Respiratory syncytial virus A2 infected in Vero cells at 2.5 uM pretreated for 7 days followed by viral infection by crystal violet staining based plaque formation assay; format: functional, cell-based; conditions: Human respiratory syncytial virus A2
[13] = tested on: Kunjin virus; test: Antiviral activity against West Nile virus Kunjin infected in HuH7 cells at 2 uM measured at 24 hrs post infection by crystal violet staining based plaque formation assay; format: functional, cell-based
Procedure, shortened: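 Huh7 cells infected with West Nile virus, then treated with 2 μM for 24 h. Infectious virus released to supernatants quantified by plaque assay and plotted relative to DMSO-treated samples; mean ± SD of experimental duplicates, n ≥ 2 repeats.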

C=CC(=O)Nc1cc(-n2c3c(ccc2=O)CCc2ccc(-c4cnn(C)c4)cc2-3)ccc1C
CC50 at 24 h [1]: > 160 µM | Activity [2]: 49% | Activity [3]: 60% | Activity [4]: 0.5 log10FFU/ml | Activity [5]: 1 log10FFU/ml

C=CC(=O)Nc1cc(-n2c(=O)ccc3cnc4ccc(-c5ccc6c(c5)OCO6)cc4c32)ccc1C
CC50 at 24 h [1]: 46 µM | Activity [2]: 32% | Activity [3]: 94% | Activity [4]: 2.8 log10FFU/ml | Activity [5]: 4 log10FFU/ml | half-life at 1 µM [6]: 2.7 min

C=CC(=O)Nc1cc(-n2c(=O)ccc3cnc4ccc(-c5cnn(C)c5)cc4c32)ccc1OCCNC(C)=O
CC50 at 24 h [1]: 99 µM | Activity [2]: 39% | Activity [3]: 90% | Activity [4]: 1.1 log10FFU/ml | Activity [5]: 4 log10FFU/ml

C=CC(=O)Nc1cc(-n2c(=O)ccc3cnc4ccc(-c5ccc(N)nc5)cc4c32)ccc1C
CC50 at 24 h [1]: 75 µM | Activity [2]: 44% | Activity [3]: 75% | Activity [4]: 0.8 log10FFU/ml | Activity [5]: 4 log10FFU/ml | half-life at 1 µM [6]: 6.4 min

C=CC(=O)Nc1cc(-n2c(=O)ccc3ccc4ccc(-c5cnn(C)c5)cc4c32)ccc1C
CC50 at 24 h [1]: > 160 µM | Activity [2]: 76% | Activity [3]: 95% | Activity [4]: 4 log10FFU/ml | Activity [5]: 4 log10FFU/ml | half-life at 1 µM [6]: 4 min

C=CC(=O)Nc1cc(-n2c(=O)ccc3ccc4ccc(-c5ccc6ccncc6c5)cc4c32)ccc1C
CC50 at 24 h [1]: 75 µM | Activity [2]: 82% | Activity [3]: 94% | Activity [4]: 1.9 log10FFU/ml | Activity [5]: 4 log10FFU/ml | half-life at 1 µM [6]: 9 min

C=CC(=O)N1CCC[C@@H](n2nc(-c3ccc(Oc4ccccc4)cc3)c3c(N)ncnc32)C1
Activity [7]: inactive

C=CC(=O)N1CCc2ccc(-n3c(=O)ccc4cnc5ccc(-c6ccc(S(=O)(=O)NC(C)(C)C)cc6)cc5c43)cc21
CC50 at 24 h [1]: 13 µM | Activity [2]: 81% | Activity [3]: 100% | Activity [4]: 0 log10FFU/ml | Activity [5]: 1.9 log10FFU/ml | half-life at 1 µM [6]: 2.3 min

C=CC(=O)N1CCc2ccc(-n3c(=O)n(C)c4cnc5ccc(-c6ccc7ccncc7c6)cc5c43)cc21
CC50 at 24 h [1]: 126 µM | Activity [2]: 77% | Activity [3]: 98% | Activity [4]: 2 log10FFU/ml | Activity [5]: 4 log10FFU/ml | half-life at 1 µM [6]: 2 min

C=CC(=O)Nc1cc(-n2c(=O)ccc3cnc4ccc(-c5cnn(C)c5)cc4c32)ccc1C(=O)O
CC50 at 24 h [1]: > 160 µM | Activity [2]: 3% | Activity [3]: 19% | Activity [4]: 0 log10FFU/ml | Activity [5]: 0 log10FFU/ml

C=CC(=O)Nc1cc(-n2c(=O)ccc3cnc4ccc(-c5cnc6ccccc6c5)cc4c32)ccc1C
CC50 at 24 h [1]: > 160 µM | Activity [2]: 82% | Activity [3]: 95% | Activity [4]: 2.7 log10FFU/ml | Activity [5]: 4 log10FFU/ml | half-life at 1 µM [6]: 1.3 min

CCC(=O)N1CCc2ccc(-n3c(=O)ccc4cnc5ccc(-c6cnn(C)c6)cc5c43)cc21
Activity [8]: inactive

C=CC(=O)N1CCc2ccc(-n3c(=O)ccc4cnc5ccc(-c6cnn(C)c6)cc5c43)cc21
IC90 [9]: 0.343 µM | CC50 at 24 h [1]: 67 to 68 µM | Activity [10]: Active | Activity [11]: Active | Activity [12]: Active | Activity [13]: Active | Activity [2]: 94% | Activity [3]: 98% | Activity [4]: 4 log10FFU/ml | Activity [5]: 4 log10FFU/ml | half-life at 1 µM [6]: 1.2 min

C=CC(=O)Nc1cc(-n2c(=O)ccc3cnc4ccc(N5CCN(c6ccccc6)CC5)cc4c32)ccc1C
CC50 at 24 h [1]: 44 µM | Activity [2]: 0% | Activity [3]: 2% | Activity [4]: 0.1 log10FFU/ml | Activity [5]: 0 log10FFU/ml | half-life at 1 µM [6]: 5 min

C=CC(=O)Nc1cc(-n2c(=O)ccc3ccc4ccc(-c5cn[nH]c5)cc4c32)ccc1C
CC50 at 24 h [1]: 29 µM | Activity [2]: 39% | Activity [3]: 79% | Activity [4]: 2 log10FFU/ml | Activity [5]: 4 log10FFU/ml | half-life at 1 µM [6]: 4 min

C=CC(=O)Nc1cc(-n2c(=O)ccc3cnc4ccc(-c5cnn(C)c5)cc4c32)ccc1C
CC50 at 24 h [1]: > 160 µM | Activity [2]: 40% | Activity [3]: 34% | Activity [4]: 1 log10FFU/ml | Activity [5]: 4 log10FFU/ml | half-life at 1 µM [6]: 4.1 min

C=CC(=O)N1CCc2ccc(-n3c(=O)n(C)c4cnc5ccc(-c6cnn(C)c6)cc5c43)cc21
CC50 at 24 h [1]: 79 µM | Activity [2]: 94% | Activity [3]: 99% | Activity [4]: 2.5 log10FFU/ml | Activity [5]: 4 log10FFU/ml | half-life at 1 µM [6]: 2 min

C=CC(=O)Nc1cc(-n2c(=O)ccc3cnc4ccc(-c5ccc(NS(C)(=O)=O)cc5)cc4c32)ccc1C
Activity [7]: inactive

C=CC(=O)Nc1cc(-n2c(=O)ccc3cnc4ccc(-c5cnn(C)c5)cc4c32)ccc1F
CC50 at 24 h [1]: 105 µM | Activity [2]: 97% | Activity [3]: 99% | Activity [4]: 4 log10FFU/ml | Activity [5]: 4 log10FFU/ml | half-life at 1 µM [6]: 4.5 min

Cc1ccc(-n2c(=O)ccc3ccc4ccc(-c5ccc6ccncc6c5)cc4c32)cc1NC(=O)/C=C/CN(C)C
CC50 at 24 h [1]: 21 µM | Activity [2]: 17% | Activity [3]: 66% | Activity [4]: 3.3 log10FFU/ml | Activity [5]: 4 log10FFU/ml | half-life at 1 µM [6]: 6.3 min

C=CC(=O)Nc1cc(-n2c(=O)ccc3cnc4ccc(N5CCOCC5)cc4c32)ccc1C
CC50 at 24 h [1]: 103 µM | Activity [2]: 0% | Activity [3]: 23% | Activity [4]: 0.1 log10FFU/ml | Activity [5]: 1.2 log10FFU/ml | half-life at 1 µM [6]: 9 min

C=CC(=O)Nc1cc(-n2c(=O)ccc3cnc4ccc(-c5cnn(C)c5)cc4c32)ccc1C(=O)N(C)C
CC50 at 24 h [1]: 83 µM | Activity [2]: 4% | Activity [3]: 93% | Activity [4]: 2 log10FFU/ml | Activity [5]: 4 log10FFU/ml

C=CC(=O)N1CCc2ccc(N3C(=O)NCc4cnc5ccc(-c6cnn(C)c6)cc5c43)cc21
CC50 at 24 h [1]: 68 µM | Activity [2]: 49% | Activity [3]: 53% | Activity [4]: 0.1 log10FFU/ml | Activity [5]: 0.8 log10FFU/ml | half-life at 1 µM [6]: 2 min

Cc1c(NC(=O)c2ccc(C(C)(C)C)cc2)cccc1-c1cn(C)c(=O)c(Nc2ccc(C(=O)N3CCOCC3)cc2)n1
Activity [7]: inactive

C=CC(=O)Nc1cc(-n2c(=O)ccc3cnc4ccc(-c5cn[nH]c5)cc4c32)ccc1C
CC50 at 24 h [1]: 77 µM | Activity [2]: 29% | Activity [3]: 76% | Activity [4]: 0.8 log10FFU/ml | Activity [5]: 4 log10FFU/ml | half-life at 1 µM [6]: 6.5 min

C=CC(=O)Nc1cc(-n2c(=O)ccc3cnc4ccc(Nc5cnn(C)c5)cc4c32)ccc1C
CC50 at 24 h [1]: 107 µM | Activity [2]: 23% | Activity [3]: 24% | Activity [4]: 0 log10FFU/ml | Activity [5]: 0.4 log10FFU/ml | half-life at 1 µM [6]: 7.9 min

C=CC(=O)Nc1cc(-n2c3c(ccc2=O)CCc2ccc(-c4ccc5ccncc5c4)cc2-3)ccc1C
CC50 at 24 h [1]: > 160 µM | Activity [2]: 77% | Activity [3]: 88% | Activity [4]: 0.5 log10FFU/ml | Activity [5]: 0.1 log10FFU/ml

From ChEMBL document CHEMBL4041550, “Structure-Activity Relationship Study of QL47: A Broad-Spectrum Antiviral Agent” (ACS Med Chem Lett, 2017)
